According to ChEMBL document CHEMBL4304748, “Design, Synthesis, and Biological Evaluation of a New Series of Carvedilol Derivatives That Protect Sensory Hair Cells from Aminoglycoside-Induced Damage by Blocking the Mechanoelectrical Transducer Channel” (J Med Chem, 2019):
Active and inactive are the calls of the source. The calls are words filed in the database; no cut-off is given here.

Assays:
[1] = Solubility of the compound; format: physicochemical
Mus musculus [2] = organism: Mus musculus; assay: Inhibition of MET in CD-1 mouse outer hair cells assessed as reduction in MET currents at 3 to 10 uM measured at -160 mV to +96 mV membrane potential by patch clamp assay
Mus musculus [3] = organism: Mus musculus; assay: Otoprotective activity against gentamicin-induced outer hair cell death in CD-1 mouse cochlea at 10 uM after 48 hrs by TRITC-phalloidin staining-based microscopic analysis relative to control; format: functional
Method in brief: (§1)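 Mouse cochlear cultures coincubated for 48 h with 5 μM gentamicin plus compound (5, 10 or 20 μM). OHCs counted in a 300 μm long segment of the mid-basal cochlea. Counts compared with 0.5% DMSO control and with gentamicin + 0.5% DMSO cultures.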

[4] = Binding affinity to MET in CD-1 mouse cochlear outer hair cells measured at -84 mV membrane potential by patch clamp assay
Method in brief: (§2)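 MET currents recorded from OHCs before and during extracellular superfusion of compound at 1, 3 and 10 μM, over membrane potentials from -164 to +96 mV. Currents normalized to the peak control current at +96 mV for each cell. Dose–response curves built at each membrane potential and fitted with eq 1 to give K_D and Hill coefficient.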

[5] = Toxicity in 3 days post fertilized AB zebrafish larvae assessed as effect on blood circulation at 100 uM incubated for 48 hrs by inverted microscopic method; design: species or system Danio rerio; details: in vivo
Method in brief: (§3)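 Zebrafish larvae at 3 dpf treated with compound at 30 or 100 μM for 48 h in three trials. Larvae scored for survival and for circulation, then startled and assayed for movement.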

Danio rerio [6] = organism: Danio rerio; assay: Otoprotective activity against neomycin-induced neuromast hair cell death in 4 days post fertilized AB zebrafish larvae assessed as increase in hair cell survival incubated for 1 hr by inverted microscopic method; format: functional, organism-based
Mus musculus [7] = organism: Mus musculus; assay: Inhibition of MET channel in CD-1 mouse outer hair bundles assessed as time constant of inward current decline at 3 uM at holding potential of […] by patch clamp assay
Method in brief: (§4)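 MET channels opened by steps from a holding potential of -84 mV, with 1 or 3 μM compound superfused. Currents averaged from 10 repetitions. The current decline was fitted with single exponentials to give time constants, and drug entry rates into hair cells were calculated from these.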

[8] = Toxicity in 3 days post fertilized AB zebrafish larvae assessed as effect on blood circulation at 30 uM incubated for 48 hrs by inverted microscopic method; design: species or system Danio rerio; details: in vivo; method in brief: as §3
[9] = Otoprotective activity against gentamicin-induced outer hair cell death in CD-1 mouse cochlea at 5 uM after 48 hrs by TRITC-phalloidin staining-based microscopic analysis relative to control; format: functional; method in brief: as §1
Pseudomonas aeruginosa [10] = assay: Effect on gentamycin-induced antibacterial activity against Pseudomonas aeruginosa at 2.2 uM incubated for 16 to 20 hrs by BacTiter-Glo assay; format: ADME, organism-based; details: in vivo
Mus musculus [11] = organism: Mus musculus; assay: Inhibition of MET channel in CD-1 mouse cochlea outer hair bundles assessed as time constant of inward current decline at 1 uM at holding potential of […] by patch clamp assay; method in brief: as §4
Mus musculus [12] = organism: Mus musculus; assay: Inhibition of MET channel in CD-1 mouse cochlea outer hair cells assessed as reduction in GTTR uptake at 100 uM preincubated for 5 mins followed by GTTR addition and measured after 24 mins by microscopic method
Method in brief: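 Mouse cochlear cultures pre-incubated 5 min with 100 μM compound or 1% DMSO, then 0.2 μM gentamicin Texas Red (GTTR) added. GTTR fluorescence intensity measured in first-row OHCs, with 10 cells analysed from each of three separate experiments (N = 30).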

Mus musculus [13] = organism: Mus musculus; assay: Otoprotective activity against gentamicin-induced outer hair cell death in CD-1 mouse cochlea at 20 uM after 48 hrs by TRITC-phalloidin staining-based microscopic analysis relative to control; format: functional; method in brief: as §1
Mus musculus [14] = organism: Mus musculus; assay: Inhibition of MET in CD-1 mouse cochlear outer hair cells assessed as reduction in MET currents at 1 to 10 uM measured at -164 mV membrane potential by patch clamp assay; method in brief: as §2
[15] = Cytotoxicity in CD-1 mouse cochlea assessed as disruption of hair bundle morphology in inner hair cell at 30 uM after 48 hrs by confocal microscopic analysis; format: toxicity, tissue-based
Method in brief: (§5)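 Mouse cochlear cultures exposed for 48 h to compound, either alone or with 5 μM gentamicin. Controls received 0.5% DMSO, or 5 μM gentamicin + 0.5% DMSO. Hair cell survival counted in a 300 μm segment of the mid-basal region. Confocal imaging used to assess IHC and OHC stereociliary bundle morphology.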

[16] = Binding affinity to MET in CD-1 mouse cochlear outer hair cells measured at -164 mV membrane potential by patch clamp assay; method in brief: as §2
[17] = Cytotoxicity in CD-1 mouse cochlea assessed as induction of cell death in outer hair cell at 30 uM in presence of gentamicin after 48 hrs by confocal microscopic analysis; format: toxicity, tissue-based; method in brief: as §5
Staphylococcus aureus [18] = assay: Effect on gentamycin-induced antibacterial activity against Staphylococcus aureus at 11 uM incubated for 16 to 20 hrs by BacTiter-Glo assay; format: ADME, organism-based; details: in vivo
[19] = Cytotoxicity in CD-1 mouse cochlea assessed as induction of cell death in outer hair cell at >=30 uM after 48 hrs by confocal microscopic analysis; format: toxicity, tissue-based; method in brief: as §5
[20] = Binding affinity to MET in CD-1 mouse cochlear outer hair cells measured at +96 mV membrane potential by patch clamp assay; method in brief: as §2
Klebsiella pneumoniae [21] = assay: Effect on gentamycin-induced antibacterial activity against Klebsiella pneumoniae at 2.2 uM incubated for 16 to 20 hrs by BacTiter-Glo assay; format: ADME, organism-based; details: in vivo
Danio rerio [22] = organism: Danio rerio; assay: Otoprotective activity against gentamicin-induced neuromast hair cell death in 4 days post fertilized AB zebrafish larvae assessed as increase in hair cell survival incubated for 6 hrs by inverted microscopic method; format: functional, organism-based
Pseudomonas aeruginosa [23] = assay: Effect on gentamycin-induced antibacterial activity against Pseudomonas aeruginosa at 11 uM incubated for 16 to 20 hrs by BacTiter-Glo assay; format: ADME, organism-based; details: in vivo
[24] = Toxicity in 3 days post fertilized AB zebrafish larvae assessed as reduction in larvae survival at 30 uM incubated for 48 hrs; design: species or system Danio rerio; details: in vivo; method in brief: as §3
[25] = Toxicity in 3 days post fertilized AB zebrafish larvae assessed as effect on larval movement at 100 uM incubated for 48 hrs; design: species or system Danio rerio; details: in vivo; method in brief: as §3
Mus musculus [26] = organism: Mus musculus; assay: Inhibition of MET in CD-1 mouse cochlea outer hair cells assessed as blockade of MET currents at 10 uM measured at -160 mV to +80 mV membrane potential by patch clamp assay relative to control
Method in brief: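 OHC MET currents recorded before and during exposure to 10 μM compound. Fractional block taken as the current during exposure relative to the control current at each membrane potential.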

Staphylococcus aureus [27] = assay: Effect on gentamycin-induced antibacterial activity against Staphylococcus aureus at 2.2 uM incubated for 16 to 20 hrs by BacTiter-Glo assay; format: ADME, organism-based; details: in vivo
Mus musculus [28] = organism: Mus musculus; assay: Inhibition of MET in CD-1 mouse cochlea outer hair cells assessed as reduction in MET currents at 1 to 10 uM measured at -150 mV to +100 mV membrane potential by patch clamp assay
Klebsiella pneumoniae [29] = assay: Effect on gentamycin-induced antibacterial activity against Klebsiella pneumoniae at 11 uM incubated for 16 to 20 hrs by BacTiter-Glo assay; format: ADME, organism-based; details: in vivo
[30] = Cytotoxicity in CD-1 mouse cochlea assessed as disruption of hair bundle morphology in outer hair cell at 30 uM after 48 hrs by confocal microscopic analysis; format: toxicity, tissue-based; method in brief: as §5
[31] = Binding affinity to MET in CD-1 mouse cochlear outer hair cells measured at +16 mV membrane potential by patch clamp assay; method in brief: as §2
[32] = Toxicity in 3 days post fertilized AB zebrafish larvae assessed as reduction in larvae survival at 100 uM incubated for 48 hrs; design: species or system Danio rerio; details: in vivo; method in brief: as §3

For `COc1ccccc1OCCN(CCCOc1cccc2[nH]c3ccccc3c12)CCOc1ccccc1OC`, the solubility [1] was “Insoluble”, the inhibition (Mus musculus [2]) was “inactive” and the Activity (Mus musculus [3]) was “inactive”.

With `COc1ccccc1OCCNCCCOc1cccc2[nH]c3ccccc3c12` the Kd [4] was 2400 nM, the Activity [5] was “Non-Toxic” and the EC50 (Danio rerio [6]) was 2080 nM. For the same compound, the TIME (Mus musculus [7]) was 1.67e-06 h, the Activity [8] was “Non-Toxic” and the Activity [9] was 88%. The Activity (Pseudomonas aeruginosa [10]) was “Non-Toxic”, the TIME (Mus musculus [11]) was 2.75e-06 h and the inhibition (Mus musculus [12]) was “Active”. The Activity (Mus musculus [13]) was “Active”, the inhibition (Mus musculus [14]) was “inactive” and the Activity [15] was “Toxic”. For the same compound, the Kd [16] was 4600 nM, the Activity (Mus musculus [3]) was “Active” and the Activity [17] was “Non-Toxic”. For the same compound, the Activity (Staphylococcus aureus [18]) was “Non-Toxic”, the Activity [19] was “Toxic” and the Kd [20] was 1700 nM. For the same compound, the Activity (Klebsiella pneumoniae [21]) was “Non-Toxic”, the EC50 (Danio rerio [22]) was 10800 nM and the Activity (Pseudomonas aeruginosa [23]) was “Non-Toxic”. The Activity [24] was “Non-Toxic”, the Activity [25] was “Non-Toxic” and the inhibition (Mus musculus [26]) was 100%. The Activity (Staphylococcus aureus [27]) was “Non-Toxic”, the inhibition (Mus musculus [28]) was “Active” and the Activity (Klebsiella pneumoniae [29]) was “Non-Toxic”. For the same compound, the Activity [30] was “Toxic”, the Kd [31] was 1000 nM and the Activity [32] was “Non-Toxic”.
